Experimental data: ChEMBL document CHEMBL1143088, “Non-acidic pyrazole EP1 receptor antagonists with in vivo analgesic efficacy” (Bioorg Med Chem Lett, 2008)

How the values were obtained:
[1] = target: T1, Prostaglandin E2 receptor EP1 subtype (Homo sapiens, UniProt P34995); assay: Displacement of [3H]PGE2 from human PGE2-EP1 receptor expressed in CHO-K1 cells; assay type: cell-based
T1 sequence (P34995 whole entry): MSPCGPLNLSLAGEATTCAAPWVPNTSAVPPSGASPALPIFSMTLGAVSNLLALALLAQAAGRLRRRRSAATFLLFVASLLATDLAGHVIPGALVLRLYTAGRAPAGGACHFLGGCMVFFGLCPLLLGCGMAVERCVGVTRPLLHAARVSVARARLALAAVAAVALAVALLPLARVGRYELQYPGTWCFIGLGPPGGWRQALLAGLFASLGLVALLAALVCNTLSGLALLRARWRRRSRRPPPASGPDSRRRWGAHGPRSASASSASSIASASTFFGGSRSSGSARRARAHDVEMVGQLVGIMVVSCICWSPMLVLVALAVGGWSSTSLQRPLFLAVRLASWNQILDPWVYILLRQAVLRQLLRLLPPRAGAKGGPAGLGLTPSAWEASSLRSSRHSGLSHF

[2] = Distribution coefficient, logD at pH 7.4; assay type: physicochemical; details: octanol/water
Summary of the method: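 Distribution coefficient between n-octanol and water buffered to pH 7.4; log10 of ratio of equilibrium concentrations of all species.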

[3] = Clearance in blood in rat at 10 mL/h/kg, iv; assay type: ADME, organism-based; details: whole blood
Summary of the method: (§1)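 Male rats (n = 1 per compound) dosed iv at 10 mL/h/kg over 1 h via femoral vein cannula, target 1 mg free compound/kg, formulated at 0.1 mg/mL in 0.9% saline with 2% DMSO and 10–20% Kleptose (some with a molar equivalent NaOH), filtered before dosing.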

[4] = Volume of distribution at steady state in rat at 10 mL/h/kg, iv; assay type: ADME, organism-based; details: in vivo, read-out: Vdss; summary of the method: as §1
[5] = Half life in rat at 10 mL/h/kg, iv; assay type: ADME, organism-based; details: in vivo; summary of the method: as §1

IC50 [1] [nM] | logD [2] | clearance [3] [mL/min/kg] | Vd [4] [L/kg] | half-life [5] [h] | Structure (SMILES)
200 | 2.8 | – | – | – | Cc1cc(C(=O)Nc2cccc(F)c2)nn1Cc1cc(Cl)ccc1OCc1ccccc1
63.1 | 3.4 | – | – | – | Cc1cc(NC(=O)OC2CCOCC2)nn1Cc1cc(Cl)ccc1OCC(C)C
25.1 | > 3.7 | 68 | 3.6 | 1.3 | Cc1cc(C(=O)NCc2ccccn2)nn1Cc1cc(Cl)ccc1OCc1ccccc1
25.1 | 3.3 | 124 | 3.9 | – | Cc1cc(NC(=O)OCC(C)C)nn1Cc1cc(Cl)ccc1OCc1ccccc1
79.4 | 3 | – | – | – | Cc1cc(C(=O)Nc2ccc(F)cc2)nn1Cc1cc(Cl)ccc1OCc1ccccc1
79.4 | > 3.7 | – | – | – | CCOC(=O)Nc1cc(C)n(Cc2cc(Cl)ccc2OCc2ccccc2)n1
10 | 1 | – | – | – | Cc1cc(C(=O)O)nn1Cc1cc(Cl)ccc1OCc1ccccc1
63.1 | > 3.7 | 55 | 3.3 | 1 | Cc1cc(NC(=O)C2CCOCC2)nn1Cc1cc(Cl)ccc1OCc1ccccc1
12.6 | > 3.7 | 59 | 7.5 | 2.9 | Cc1cc(NC(=O)Cc2ccccc2)nn1Cc1cc(Cl)ccc1OCc1ccccc1
10 | > 3.7 | – | – | – | Cc1cc(NC(=O)CC(C)(C)C)nn1Cc1cc(Cl)ccc1OCc1ccccc1
– | 1.2 | – | – | – | Cc1cc(C(=O)O)nn1Cc1cc(Br)ccc1OCc1ccccc1
200 | > 3.7 | – | – | – | COC(=O)Nc1cc(C)n(Cc2cc(Cl)ccc2OCc2ccccc2)n1
39.8 | > 3.7 | – | – | – | Cc1cc(NC(=O)C2CCCO2)nn1Cc1cc(Cl)ccc1OCc1ccccc1 (stereo not given)
50.1 | > 3.7 | – | – | – | Cc1cc(NC(=O)Cc2ccncc2)nn1Cc1cc(Cl)ccc1OCc1ccccc1
79.4 | 3.1 | 98 | 3 | – | Cc1cc(NC(=O)OCc2ccccn2)nn1Cc1cc(Cl)ccc1OCc1ccccc1
79.4 | 3.1 | – | – | – | Cc1cc(NC(=O)OCc2ccccc2)nn1Cc1cc(Cl)ccc1OCc1ccccc1
10 | 3.7 | – | – | – | Cc1cc(C(=O)Nc2c(F)cccc2F)nn1Cc1cc(Cl)ccc1OCc1ccccc1
158 | – | – | – | – | O=C(Cc1ccccc1)Nc1ccn(Cc2cc(Cl)ccc2OCc2ccccc2)n1
126 | > 3.7 | – | – | – | Cc1cc(C(=O)NC(C)C)nn1Cc1cc(Cl)ccc1OCc1ccccc1
– | 2.5 | – | – | – | Cc1ccc(-c2cc(Cl)ccc2OCc2ccccc2)n1-c1cccc(C(=O)O)c1
39.8 | > 3.7 | – | – | – | Cc1cc(C(=O)Nc2ccccc2)nn1Cc1cc(Cl)ccc1OCc1ccccc1
79.4 | 2.7 | 86 | 3.7 | 0.8 | Cc1cc(NC(=O)O[C@H]2CCOC2)nn1Cc1cc(Cl)ccc1OCc1ccccc1
31.6 | > 3.7 | – | – | – | Cc1cc(NC(=O)OC(C)(C)C)nn1Cc1cc(Cl)ccc1OCC(C)C
20 | > 3.7 | – | – | – | Cc1cc(NC(=O)Cc2ccccn2)nn1Cc1cc(Cl)ccc1OCc1ccccc1
126 | > 3.7 | – | – | – | Cc1cc(C(=O)Nc2ccccn2)nn1Cc1cc(Cl)ccc1OCc1ccccc1

IC50 [1] [nM] | logD [2] | clearance [3] [mL/min/kg] | Vd [4] [L/kg] | half-life [5] [h] | Structure (SMILES)
100 | > 3.7 | – | – | – | CNC(=O)c1cc(C)n(Cc2cc(Cl)ccc2OCc2ccccc2)n1
39.8 | > 3.7 | – | – | – | Cc1cc(NC(=O)C2CCOC2)nn1Cc1cc(Cl)ccc1OCc1ccccc1 (stereo not given)
15.8 | > 3.7 | 50 | – | – | Cc1cc(NC(=O)c2ccccc2)nn1Cc1cc(Cl)ccc1OCc1ccccc1
25.1 | > 3.7 | – | – | – | Cc1cc(NC(=O)C(C)C)nn1Cc1cc(Cl)ccc1OCc1ccccc1
251 | 3.1 | – | – | – | Cc1cc(C(=O)NN2CCOCC2)nn1Cc1cc(Cl)ccc1OCC(C)C
39.8 | > 3.7 | – | – | – | Cc1cc(NC(=O)C(F)(F)c2ccccc2)nn1Cc1cc(Cl)ccc1OCc1ccccc1
50.1 | > 3.7 | – | – | – | Cc1cc(C(=O)NCc2cccnc2)nn1Cc1cc(Cl)ccc1OCc1ccccc1
12.6 | > 3.7 | – | – | – | Cc1cc(NC(=O)c2c(F)cccc2F)nn1Cc1cc(Cl)ccc1OCc1ccccc1
39.8 | > 3.7 | – | – | – | Cc1cc(NC(=O)Cc2cccnc2)nn1Cc1cc(Cl)ccc1OCc1ccccc1
6.31 | 3.2 | – | – | – | Cc1cc(NC(=O)CC2CCCCC2)nn1Cc1cc(Cl)ccc1OCc1ccccc1
200 | 3.3 | – | – | – | Cc1cc(C(=O)NN2CCCCC2)nn1Cc1cc(Cl)ccc1OCC(C)C
25.1 | 3.1 | – | – | – | Cc1cc(NC(=O)C(F)(F)c2ccccn2)nn1Cc1cc(Cl)ccc1OCc1ccccc1
39.8 | > 3.7 | 75 | 9.3 | 4.6 | Cc1cc(C(=O)NCc2ccccc2)nn1Cc1cc(Cl)ccc1OCc1ccccc1
50.1 | 3.5 | – | – | – | Cc1cc(NC(=O)OC(C)(C)C(F)(F)F)nn1Cc1cc(Cl)ccc1OCC(C)C
25.1 | > 3.7 | – | – | – | Cc1cc(NC(=O)C2CCCC2)nn1Cc1cc(Cl)ccc1OCC(C)C
398 | – | – | – | – | O=C(Cc1ccccn1)Nc1ccn(Cc2cc(Cl)ccc2OCc2ccccc2)n1
15.8 | 3.5 | – | – | – | Cc1cc(NC(=O)C2CCCC2)nn1Cc1cc(Cl)ccc1OCc1ccccc1
316 | > 3.7 | – | – | – | CC(=O)Nc1cc(C)n(Cc2cc(Cl)ccc2OCc2ccccc2)n1
15.8 | > 3.7 | – | – | – | Cc1cc(NC(=O)C(C)(C)c2ccccn2)nn1Cc1cc(Cl)ccc1OCc1ccccc1
31.6 | > 3.7 | 68 | 3.5 | 1.7 | Cc1cc(NC(=O)C2CCCCC2)nn1Cc1cc(Cl)ccc1OCC(C)C
251 | – | – | – | – | O=C(Nc1ccn(Cc2cc(Cl)ccc2OCc2ccccc2)n1)c1ccccc1
63.1 | > 3.7 | – | – | – | Cc1cc(NC(=O)C(C)(C)c2ccccc2)nn1Cc1cc(Cl)ccc1OCc1ccccc1
50.1 | > 3.7 | – | – | – | Cc1cc(NC(=O)OC(C)C)nn1Cc1cc(Cl)ccc1OCC(C)C
126 | 3.7 | – | – | – | Cc1cc(C(N)=O)nn1Cc1cc(Cl)ccc1OCc1ccccc1
79.4 | > 3.7 | – | – | – | Cc1cc(C(=O)NCc2ccncc2)nn1Cc1cc(Cl)ccc1OCc1ccccc1

Structure (SMILES) | IC50 [1] [nM] | logD [2] | clearance [3] [mL/min/kg] | Vd [4] [L/kg] | half-life [5] [h]
Cc1cc(C(N)=O)nn1Cc1cc(Cl)ccc1OCC(C)C | 126 | 3.1 | – | – | –
